Data as given in ChEMBL document CHEMBL1130267, “Regulation of retinoidal actions by diazepinylbenzoic acids. Retinoid synergists which activate the RXR-RAR heterodimers” (J Med Chem, 1997).

Experiments:
[1] = target: T1, Retinoic acid receptor alpha (Homo sapiens, UniProt P10276); assay: Synergistic activity towards retinoic acid receptor-alpha
T1 sequence (P10276 whole entry): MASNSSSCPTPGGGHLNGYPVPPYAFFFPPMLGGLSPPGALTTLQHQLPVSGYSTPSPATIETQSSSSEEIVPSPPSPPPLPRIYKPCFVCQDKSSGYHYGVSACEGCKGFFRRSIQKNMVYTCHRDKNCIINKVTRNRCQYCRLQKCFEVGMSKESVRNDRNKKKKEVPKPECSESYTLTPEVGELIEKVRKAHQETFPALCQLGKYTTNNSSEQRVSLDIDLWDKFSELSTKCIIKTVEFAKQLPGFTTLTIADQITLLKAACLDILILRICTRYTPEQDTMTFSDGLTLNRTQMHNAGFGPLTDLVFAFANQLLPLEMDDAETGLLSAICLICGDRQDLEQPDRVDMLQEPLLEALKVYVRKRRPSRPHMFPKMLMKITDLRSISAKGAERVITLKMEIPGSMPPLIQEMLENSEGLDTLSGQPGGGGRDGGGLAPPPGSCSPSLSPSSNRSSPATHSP
How it was run: (§1)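 Competitive nitrocellulose filter binding to recombinant RARα ligand-binding domain fused to maltose-binding protein, using 8 nM [³H]Am80 as tracer. IC50 for displacement of specific binding was converted to Ki by Ki = IC50/(1 + [L]/Kd).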

HL-60 [2] = assay: Concentration of a compound which induces HL-60 cell differentiation to the extent of 50%; inactive below 1.0E-6M test compound; assay type: functional, cell-based, Homo sapiens
[3] = target: T2, Retinoic acid receptor beta (Homo sapiens, UniProt P10826); assay: Antagonistic activity towards retinoic acid receptor-beta; assay type: functional
T2 sequence (P10826 whole entry): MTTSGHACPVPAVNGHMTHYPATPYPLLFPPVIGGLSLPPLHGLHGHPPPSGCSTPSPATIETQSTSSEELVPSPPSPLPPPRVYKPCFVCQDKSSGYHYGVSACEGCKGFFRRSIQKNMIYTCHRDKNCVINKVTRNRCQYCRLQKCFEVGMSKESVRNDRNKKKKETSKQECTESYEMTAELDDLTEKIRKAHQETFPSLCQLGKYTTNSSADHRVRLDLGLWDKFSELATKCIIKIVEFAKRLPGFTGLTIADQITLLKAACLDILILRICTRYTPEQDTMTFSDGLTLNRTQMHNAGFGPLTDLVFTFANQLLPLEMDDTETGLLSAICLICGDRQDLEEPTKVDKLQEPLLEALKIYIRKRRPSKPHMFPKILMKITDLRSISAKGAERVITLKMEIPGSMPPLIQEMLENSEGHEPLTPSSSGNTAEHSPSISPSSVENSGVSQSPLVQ
How it was run: (§2)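 Filter binding competition on the MBP-fused RARβ ligand-binding domain against 20 nM [³H]Am80. The IC50 for halving specific binding was converted to Ki via Ki = IC50/(1 + [L]/Kd).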

HL-60 [4] = assay: Concentration which reduces by half the percentage of differentiated HL-60 cells induced by 1 x 10e-9 M Am80.; assay type: functional, cell-based; details: Homo sapiens
How it was run: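 Antagonism in HL-60 cells cotreated with 1 × 10^-9 M Am80 for 4 days, with Am80 alone and test compound alone run in parallel. Cells were seeded at about 8 × 10⁴/mL in RPMI1640/5% FBS, and compounds came from 2 mM ethanol stocks (final ethanol <0.5%). NBT reduction (0.2% NBT, 200 ng/mL TPA, 20 min, 37 °C) was counted on ≥200 cells. IC50 is the concentration halving the % of differentiated cells. Run at least twice.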

[5] = target: T1, Retinoic acid receptor alpha; assay: Antagonistic activity towards retinoic acid receptor-alpha; assay type: functional; how it was run: as §1
HL-60 [6] = assay: Concentration which reduces by half the percentage of differentiated HL-60 cells; Inactive at 1 x 10e-6 M; assay type: functional, cell-based, Homo sapiens
[7] = target: T3, Retinoic acid receptor RXR-beta (Homo sapiens, UniProt P28702); assay: Synergistic activity towards retinoid X receptor-beta
T3 sequence (P28702 whole entry): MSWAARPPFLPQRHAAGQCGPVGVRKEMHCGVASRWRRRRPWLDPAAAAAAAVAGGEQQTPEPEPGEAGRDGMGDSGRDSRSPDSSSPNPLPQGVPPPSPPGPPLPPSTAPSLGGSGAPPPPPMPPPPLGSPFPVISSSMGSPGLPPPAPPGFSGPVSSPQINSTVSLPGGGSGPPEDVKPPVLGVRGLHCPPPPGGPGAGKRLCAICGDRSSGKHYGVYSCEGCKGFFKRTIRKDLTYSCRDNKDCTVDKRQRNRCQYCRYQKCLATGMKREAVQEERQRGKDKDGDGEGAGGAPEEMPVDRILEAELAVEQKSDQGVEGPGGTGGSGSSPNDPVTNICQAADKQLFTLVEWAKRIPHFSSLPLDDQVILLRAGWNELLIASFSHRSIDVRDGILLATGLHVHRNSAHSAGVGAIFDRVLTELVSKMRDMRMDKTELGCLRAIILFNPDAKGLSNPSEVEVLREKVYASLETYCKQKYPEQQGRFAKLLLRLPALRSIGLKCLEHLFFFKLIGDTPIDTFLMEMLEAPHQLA

[8] = target: T2, Retinoic acid receptor beta; assay: Synergistic activity towards retinoic acid receptor-beta; how it was run: as §2
[9] = target: T4, Retinoic acid receptor RXR-alpha (Homo sapiens, UniProt P19793); assay: Synergistic activity towards retinoid X receptor-alpha
T4 sequence (P19793 whole entry): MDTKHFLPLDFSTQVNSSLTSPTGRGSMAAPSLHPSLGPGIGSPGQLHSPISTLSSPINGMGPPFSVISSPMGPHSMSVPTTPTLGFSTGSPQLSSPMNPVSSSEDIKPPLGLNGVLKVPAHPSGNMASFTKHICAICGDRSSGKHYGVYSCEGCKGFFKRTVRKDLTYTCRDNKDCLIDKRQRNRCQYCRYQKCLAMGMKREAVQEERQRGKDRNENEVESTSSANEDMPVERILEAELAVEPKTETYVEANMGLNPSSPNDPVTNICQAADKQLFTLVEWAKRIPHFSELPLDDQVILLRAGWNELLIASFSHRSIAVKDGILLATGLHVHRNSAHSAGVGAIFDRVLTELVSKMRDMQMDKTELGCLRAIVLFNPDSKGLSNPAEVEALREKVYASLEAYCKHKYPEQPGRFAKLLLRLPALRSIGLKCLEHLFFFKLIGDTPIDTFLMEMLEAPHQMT

[10] = target: T5, Retinoic acid receptor RXR-gamma (Homo sapiens, UniProt P48443); assay: Synergistic activity towards retinoid X receptor-gamma
T5 sequence (P48443 whole entry): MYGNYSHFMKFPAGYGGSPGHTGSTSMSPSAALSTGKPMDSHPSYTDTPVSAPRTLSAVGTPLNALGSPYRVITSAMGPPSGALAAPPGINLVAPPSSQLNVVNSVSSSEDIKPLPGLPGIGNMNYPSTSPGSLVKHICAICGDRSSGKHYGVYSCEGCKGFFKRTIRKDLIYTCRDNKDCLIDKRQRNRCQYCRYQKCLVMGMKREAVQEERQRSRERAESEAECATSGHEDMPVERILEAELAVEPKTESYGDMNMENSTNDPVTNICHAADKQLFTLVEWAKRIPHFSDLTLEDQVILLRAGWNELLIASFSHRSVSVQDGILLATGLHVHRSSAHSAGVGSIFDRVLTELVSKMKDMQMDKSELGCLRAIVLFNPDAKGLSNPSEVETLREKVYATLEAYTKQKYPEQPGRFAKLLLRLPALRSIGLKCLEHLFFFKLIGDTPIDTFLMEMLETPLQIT

[11] = target: T4, Retinoic acid receptor RXR-alpha; assay: Antagonistic activity towards retinoid X receptor-alpha; assay type: functional
[12] = target: T3, Retinoic acid receptor RXR-beta; assay: Antagonistic activity towards retinoid X receptor-beta; assay type: functional
[13] = target: T5, Retinoic acid receptor RXR-gamma; assay: Antagonistic activity towards retinoid X receptor-gamma; assay type: functional
[14] = target: T6, Retinoic acid receptor gamma (Homo sapiens, UniProt P13631); assay: Antagonistic activity towards retinoic acid receptor-gamma; assay type: functional
T6 sequence (P13631 whole entry): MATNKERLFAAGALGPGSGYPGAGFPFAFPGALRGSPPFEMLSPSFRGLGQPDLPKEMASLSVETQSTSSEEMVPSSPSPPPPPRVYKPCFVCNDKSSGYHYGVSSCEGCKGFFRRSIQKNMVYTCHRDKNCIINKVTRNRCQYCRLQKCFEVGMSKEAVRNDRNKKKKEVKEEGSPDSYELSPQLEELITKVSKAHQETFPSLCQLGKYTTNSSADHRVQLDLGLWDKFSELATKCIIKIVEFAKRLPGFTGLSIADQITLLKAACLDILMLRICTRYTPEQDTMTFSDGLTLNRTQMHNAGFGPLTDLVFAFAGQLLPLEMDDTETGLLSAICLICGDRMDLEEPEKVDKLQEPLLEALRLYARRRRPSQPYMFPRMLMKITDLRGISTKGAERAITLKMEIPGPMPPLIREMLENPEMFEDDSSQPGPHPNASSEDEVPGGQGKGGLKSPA
How it was run: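 Recombinant RARγ in a nitrocellulose filter competitive binding assay with 4 nM [³H]-9-cis-retinoic acid (diluted with cold ligand to 8 Ci/mmol). Ki = IC50/(1 + [L]/Kd).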

Question: How did the Ki [1] turn out when `CC1c2ccccc2N=C(c2ccc(C(=O)O)cc2)c2cc3c(cc21)C(C)(C)CCC3(C)C` (centres undefined) was run?
Answer: 2000 nM

Question: Which EC50 (HL-60 [2]) does the source give for `CN1c2ccccc2N=C(c2ccc(C(=O)O)cc2)c2ccccc21` here?
Answer: Not Active

Question: Which EC50 (HL-60 [2]) does the source give for `CN1c2ccccc2N=C(c2ccc(C(=O)O)cc2)c2cc(Br)ccc21` here?
Answer: Not Active

Question: How did the Ki [3] turn out when `CN1c2cc3c(cc2N=C(c2ccc(C(=O)O)cc2)c2ccccc21)C(C)(C)CCC3(C)C` was run?
Answer: 220 nM

Question: And the IC50 (HL-60 [4])?
Answer: 150 nM

Question: What about the Ki [5] of the same compound?
Answer: 1400 nM

Question: For `CC1(C)CCC(C)(C)c2cc3c(cc21)NC(=O)CN=C3c1ccc(C(=O)O)cc1`, which EC50 (HL-60 [2]) is on record?
Answer: Not Active

Question: How did the IC50 (HL-60 [4]) turn out when `CN1c2cc3c(cc2N=C(c2ccc(C(=O)O)cc2)c2ccc4cc5ccccc5cc4c21)C(C)(C)CCC3(C)C` was run?
Answer: 320 nM

Question: How did the IC50 (HL-60 [6]) turn out when `CN1c2ccc(C34CC5CC(CC(C5)C3)C4)cc2N=C(c2ccc(C(=O)O)cc2)c2ccccc21` was run?
Answer: Not Active

Question: For `CC1(C)CCC(C)(C)c2cc3c(cc21)Sc1ccccc1N=C3c1ccc(C(=O)O)cc1`, which Ki [7] is on record?
Answer: 400 nM

Question: And the Ki [1]?
Answer: 900 nM

Question: What about the Ki [8] of the same compound?
Answer: 320 nM

Question: What about the Ki [9] of the same compound?
Answer: 900 nM

Question: And the Ki [10]?
Answer: 620 nM

Question: For `CN1c2ccccc2N=C(c2ccc(C(=O)O)cc2)c2cc3c(cc21)C(C)(C)CCC3(C)C`, which Ki [7] is on record?
Answer: 640 nM

Question: What about the Ki [8] of the same compound?
Answer: 680 nM

Question: What about the Ki [9] of the same compound?
Answer: 1900 nM

Question: And the Ki [10]?
Answer: 1000 nM

Question: `CN1c2cc3c(cc2N=C(c2ccc(C(=O)O)cc2)c2c1ccc1ccccc21)C(C)(C)CCC3(C)C` was tested. Which IC50 (HL-60 [4]) did it give?
Answer: 120 nM

Question: Which Ki [3] does the source give for `CN1c2cc3c(cc2N=C(c2ccc(C(=O)O)cc2)c2ccc4ccccc4c21)C(C)(C)CCC3(C)C` here?
Answer: 500 nM

Question: And the IC50 (HL-60 [4])?
Answer: 36 nM

Question: What about the Ki [11] of the same compound?
Answer: 3800 nM

Question: What about the Ki [12] of the same compound?
Answer: 1700 nM

Question: And the Ki [5]?
Answer: 1300 nM

Question: What about the Ki [13] of the same compound?
Answer: 1500 nM

Question: What about the Ki [14] of the same compound?
Answer: 490 nM

Question: Which Ki [7] does the source give for `CC1(C)CCC(C)(C)c2cc3c(cc21)Cc1ccccc1N=C3c1ccc(C(=O)O)cc1` here?
Answer: 790 nM

Question: What about the Ki [1] of the same compound?
Answer: 1600 nM

Question: What about the Ki [8] of the same compound?
Answer: 810 nM

Question: What about the Ki [9] of the same compound?
Answer: 1800 nM

Question: And the Ki [10]?
Answer: 1000 nM

Question: `CN1c2ccccc2N=C(c2ccc(C(=O)O)cc2)c2cc(-c3ccccc3)ccc21` was tested. Which EC50 (HL-60 [2]) did it give?
Answer: Not Active

Question: With `CN1c2ccccc2N=C(c2ccc(C(=O)O)cc2)c2cc(C(C)(C)C)ccc21` as the compound, how does the EC50 (HL-60 [2]) read?
Answer: Not Active

Question: Which IC50 (HL-60 [4]) does the source give for `CN1c2ccc(C(C)(C)C)cc2N=C(c2ccc(C(=O)O)cc2)c2ccccc21` here?
Answer: > 1000 nM

Question: For `CN1c2cc3c(cc2N=C(c2ccc(C(=O)O)cc2)c2c1c1ccccc1c1ccccc21)C(C)(C)CCC3(C)C`, which IC50 (HL-60 [4]) is on record?
Answer: 350 nM

Question: Which results are given for `CC1(C)CCC(C)(C)c2cc3c(cc21)Oc1ccccc1N=C3c1ccc(C(=O)O)cc1`?
Answer: Ki [7]: 1200 nM; Ki [1]: 980 nM; Ki [8]: 320 nM; Ki [9]: 3800 nM; Ki [10]: 2100 nM

Question: `CCCCCCCN1c2cc3c(cc2N=C(c2ccc(C(=O)O)cc2)c2ccccc21)C(C)(C)CCC3(C)C` was tested. Which IC50 (HL-60 [4]) did it give?
Answer: 210 nM

Question: For `CCCN1c2cc3c(cc2N=C(c2ccc(C(=O)O)cc2)c2ccccc21)C(C)(C)CCC3(C)C`, which IC50 (HL-60 [4]) is on record?
Answer: 130 nM

Question: For `CC(C)c1cc2c(cc1C(C)C)N(C)c1ccccc1C(c1ccc(C(=O)O)cc1)=N2`, which IC50 (HL-60 [6]) is on record?
Answer: Not Active

Question: `CN1c2cc3c(cc2N=C(c2ccc(C(=O)O)cc2)c2cc4c(cc21)C(C)(C)CCC4(C)C)C(C)(C)CCC3(C)C` was tested. Which IC50 (HL-60 [4]) did it give?
Answer: 830 nM
